# ChEMBL document CHEMBL1765009, “Novel hydrazine molecules as tools to understand the flexibility of vascular adhesion protein-1 ligand-binding site: toward more selective inhibitors” (J Med Chem, 2011)
# Legend:
# [1] = Selectivity ratio, ratio of IC50 for rat liver MAO-A/MAO-B to IC50 for human recombinant VAP-1
# Monoamine oxidase = biological target: T1, Monoamine oxidase (Rattus norvegicus, UniProt P19643+P21396); assay: Inhibition of rat liver MAO-A/MAO-B after 30 mins by coupled colorimetric method
# T1 sequence (P19643 whole entry): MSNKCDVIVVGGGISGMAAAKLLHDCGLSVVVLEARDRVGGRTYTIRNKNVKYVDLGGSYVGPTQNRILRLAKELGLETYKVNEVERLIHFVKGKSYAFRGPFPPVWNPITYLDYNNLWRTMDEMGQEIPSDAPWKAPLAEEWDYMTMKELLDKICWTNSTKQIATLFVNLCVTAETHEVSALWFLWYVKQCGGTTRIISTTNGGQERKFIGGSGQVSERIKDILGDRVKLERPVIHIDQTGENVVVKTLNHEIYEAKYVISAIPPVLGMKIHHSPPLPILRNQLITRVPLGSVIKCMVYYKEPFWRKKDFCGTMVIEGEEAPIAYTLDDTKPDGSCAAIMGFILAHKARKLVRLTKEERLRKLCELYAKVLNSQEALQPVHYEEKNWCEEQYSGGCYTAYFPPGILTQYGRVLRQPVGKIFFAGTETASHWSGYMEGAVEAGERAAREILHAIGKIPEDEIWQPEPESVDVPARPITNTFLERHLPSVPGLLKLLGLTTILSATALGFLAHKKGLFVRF
# T1 sequence (P21396 whole entry): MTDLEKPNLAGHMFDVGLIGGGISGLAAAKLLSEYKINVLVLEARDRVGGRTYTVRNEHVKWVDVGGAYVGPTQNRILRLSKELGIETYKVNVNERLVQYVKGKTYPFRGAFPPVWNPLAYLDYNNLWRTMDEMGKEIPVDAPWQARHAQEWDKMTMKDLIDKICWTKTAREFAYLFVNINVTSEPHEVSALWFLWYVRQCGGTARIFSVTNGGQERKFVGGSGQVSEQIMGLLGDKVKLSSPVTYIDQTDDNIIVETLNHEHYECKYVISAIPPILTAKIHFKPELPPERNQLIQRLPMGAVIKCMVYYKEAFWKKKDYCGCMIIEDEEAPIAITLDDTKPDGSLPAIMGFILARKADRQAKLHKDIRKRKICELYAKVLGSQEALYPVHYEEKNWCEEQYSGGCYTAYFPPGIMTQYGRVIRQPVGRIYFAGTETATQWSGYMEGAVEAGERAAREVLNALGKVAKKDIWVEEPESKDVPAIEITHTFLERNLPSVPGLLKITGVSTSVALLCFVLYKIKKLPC
# Procedure, shortened: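 Enzyme source: mitochondrial fraction from rat liver (MAO A plus MAO B), homogenized in 0.1 M phosphate pH 7.4 and isolated by differential centrifugation. Coupled HRP/4-aminoantipyrine colorimetric assay with 1 mM vanillic acid as chromogen. Inhibitor (1 nM–50 µM) was preincubated 30 min at 37 °C, then tyramine added (0.5 mM final), 1 h at 37 °C, A490 read. IC50 given as mean ± SEM of 2–4 experiments.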
# [2] = biological target: T2, Amine oxidase [copper-containing] 3 (Homo sapiens, UniProt Q16853); assay: Inhibition of human recombinant VAP-1 expressed in CHO cells after 30 mins by coupled colorimetric method; format: cell-based
# T2 sequence (Q16853 whole entry): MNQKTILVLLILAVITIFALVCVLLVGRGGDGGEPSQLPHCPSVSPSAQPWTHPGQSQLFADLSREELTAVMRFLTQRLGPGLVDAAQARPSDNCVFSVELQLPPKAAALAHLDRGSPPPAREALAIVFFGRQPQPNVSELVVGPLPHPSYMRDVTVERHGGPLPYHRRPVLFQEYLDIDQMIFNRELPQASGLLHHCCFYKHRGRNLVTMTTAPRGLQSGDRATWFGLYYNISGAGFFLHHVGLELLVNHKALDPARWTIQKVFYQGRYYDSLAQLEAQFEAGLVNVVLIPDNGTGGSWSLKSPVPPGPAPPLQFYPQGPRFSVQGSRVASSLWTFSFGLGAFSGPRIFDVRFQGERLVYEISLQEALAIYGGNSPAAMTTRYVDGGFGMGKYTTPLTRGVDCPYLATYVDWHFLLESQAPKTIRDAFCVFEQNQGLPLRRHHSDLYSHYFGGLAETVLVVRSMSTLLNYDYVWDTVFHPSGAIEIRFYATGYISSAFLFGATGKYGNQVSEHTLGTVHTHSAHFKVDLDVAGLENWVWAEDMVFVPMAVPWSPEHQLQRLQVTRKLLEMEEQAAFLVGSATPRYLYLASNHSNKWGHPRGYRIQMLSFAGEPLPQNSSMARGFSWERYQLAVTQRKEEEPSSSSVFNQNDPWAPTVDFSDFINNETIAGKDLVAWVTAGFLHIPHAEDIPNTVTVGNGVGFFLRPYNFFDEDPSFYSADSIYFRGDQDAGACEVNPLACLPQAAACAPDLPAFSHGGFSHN
# Procedure, shortened: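 Enzyme source: clarified lysate of CHO cells stably transfected with full-length human VAP-1 cDNA. The lysate was made in 150 mM NaCl, 10 mM Tris pH 7.2, 1.5 mM MgCl2 and 1% NP40 at 4 °C overnight. Reaction started with 1 mM benzylamine, 1 h at 37 °C, A490 read. IC50 given as mean ± SEM of 2–4 experiments.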
Ratio IC50 [1],IC50 (Monoamine oxidase),IC50 [2],Compound
250,9900 nM,40 nM,NNC[C@H](O)c1ccccc1
90,99000 nM,1060 nM,CN(N)[C@H](c1ccccc1)[C@H](O)c1ccccc1
72,85000 nM,1180 nM,CN(N)[C@@H](c1ccccc1)[C@@H](O)c1ccccc1
320,105000 nM,330 nM,CN(N)[C@H](c1ccccc1)[C@@H](O)c1ccccc1
250,70000 nM,280 nM,CN(N)[C@@H](c1ccccc1)[C@H](O)c1ccccc1
0.7,34000 nM,50000 nM,NN[C@@H](c1ccccc1)[C@H](O)c1ccccc1 (relative stereo)
65,9800 nM,150 nM,NNC[C@@H](O)c1ccccc1
9,11000 nM,1200 nM,CCCC(NN)C(O)c1ccccc1 (mixture of isomers)
